# Experimental data reported in publication PMC7161550 (British Journal of Pharmacology, 2020).
# Values joined by “and” are separate entries in the source; they are usually repeats but may differ in a detail not shown here. Equal values may be shown once. Read-outs that look alike come from different tables or passages of the source.
# Assays:
# [1] = target: T1, rat brain fatty acid amide hydrolase (FAAH) (Rattus norvegicus, UniProt P97612); type: biochemical
# T1 sequence (P97612 1-579): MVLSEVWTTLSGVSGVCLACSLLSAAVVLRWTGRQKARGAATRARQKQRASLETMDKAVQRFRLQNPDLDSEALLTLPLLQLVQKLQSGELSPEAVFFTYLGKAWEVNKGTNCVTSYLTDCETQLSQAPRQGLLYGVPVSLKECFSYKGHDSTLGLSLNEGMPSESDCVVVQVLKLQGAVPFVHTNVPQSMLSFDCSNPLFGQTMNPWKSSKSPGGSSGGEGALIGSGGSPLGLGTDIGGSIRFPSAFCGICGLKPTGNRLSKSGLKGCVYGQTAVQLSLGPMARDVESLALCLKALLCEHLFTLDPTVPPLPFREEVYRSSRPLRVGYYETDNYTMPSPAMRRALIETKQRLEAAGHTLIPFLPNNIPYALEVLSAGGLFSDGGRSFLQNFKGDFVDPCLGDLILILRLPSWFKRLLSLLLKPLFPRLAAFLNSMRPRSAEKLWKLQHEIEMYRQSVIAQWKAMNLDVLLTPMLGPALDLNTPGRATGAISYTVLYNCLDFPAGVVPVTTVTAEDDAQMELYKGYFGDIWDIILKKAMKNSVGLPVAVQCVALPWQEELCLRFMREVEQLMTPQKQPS
# Method in brief: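 Rat brain membranes from Wistar rats, 10 μg protein, in 1 mM EDTA, 10 mM Tris, pH 7.6. Test compound at 1 nM–10 μM, pre-incubated with enzyme 5–60 min, or reaction started with enzyme when not pre-incubated. Substrate 2 μM AEA + 5 nM 3H‑AEA + 0.1% fatty acid-free BSA, 30 min at room temperature with agitation. Charcoal stop; supernatant 3H‑ethanolamine counted. Blank and vehicle controls; IC50 from normalized variable-slope sigmoidal fit.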
# [2] = system: brain 2‐arachidonoylglycerol (2‐AG); experiment: 2‐arachidonoylglycerol; type: in vivo; details: mouse, 10 mg·kg^−1 p.o.
# Method in brief: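 Frozen brains were thawed at 4°C and weighed. Each sample was extracted with chloroform:MeOH (2:1) plus 0.1 M phosphate buffer, pH 5.6. Deuterated internal standards were spiked in: AEA‑d8, PEA‑d4 and OEA‑d2 for the fatty acid amides, and 2‑AG‑d8 for 2‑AG.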
# [3] = target: T2, mouse brain fatty acid amide hydrolase (FAAH) (Mus musculus, UniProt O08914); experiment: Ex vivo FAAH activity in mouse brain after oral administration; details: for ED50 [95% CI] Brain: 8 hr after oral administration
# T2 sequence (O08914 1-579): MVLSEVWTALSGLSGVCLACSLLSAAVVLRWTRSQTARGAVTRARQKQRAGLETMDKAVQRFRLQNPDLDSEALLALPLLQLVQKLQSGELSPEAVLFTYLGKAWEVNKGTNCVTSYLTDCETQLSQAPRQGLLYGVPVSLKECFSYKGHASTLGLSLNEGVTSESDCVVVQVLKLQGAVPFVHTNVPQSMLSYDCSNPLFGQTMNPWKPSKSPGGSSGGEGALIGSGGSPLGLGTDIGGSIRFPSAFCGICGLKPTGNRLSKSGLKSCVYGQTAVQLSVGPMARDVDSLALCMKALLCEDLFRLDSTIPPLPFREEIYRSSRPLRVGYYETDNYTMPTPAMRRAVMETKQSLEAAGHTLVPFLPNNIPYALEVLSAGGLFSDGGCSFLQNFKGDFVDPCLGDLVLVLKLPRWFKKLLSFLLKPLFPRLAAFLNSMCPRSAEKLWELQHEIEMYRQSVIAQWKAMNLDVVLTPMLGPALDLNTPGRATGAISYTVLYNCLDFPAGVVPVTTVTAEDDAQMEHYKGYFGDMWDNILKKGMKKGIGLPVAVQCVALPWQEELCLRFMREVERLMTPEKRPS
# Method in brief: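 Liver and half-brain were collected into FAAH membrane buffer (3 mM MgCl2, 1 mM EDTA, 50 mM Tris HCl, pH 7.4) and stored at −20°C. Homogenates (15 μg protein brain, 5 μg liver) were pre-incubated 15 min at 37°C. AEA + 3H‑AEA + BSA was added for 10 min (brain) or 7 min (liver), then charcoal. Scintillation counting gave % remaining activity versus controls after blank subtraction.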
# [4] = Plasma and brain levels of BIA 10‐2474 and PF‐04457845 in mice; type: in vivo; details: mouse; for Tmax / half-life / AUC(0-t) / Cmax: po
# [5] = GLP rat toxicology studies; type: in vivo; details: 100 mg·kg^−1, assuming brain:plasma ratio of 1:5
# [6] = brain (without cerebellum), 0.3 mg/kg
smiles,measurement,setting,value
"CN(C(=O)n1cnc(-c2ccc[n+]([O-])c2)c1)C1CCCCC1 [BIA 10‐2474, 3‐(1‐(cyclohexyl (methyl)carbamoyl)‐1H‐imidazol‐4‐yl)pyridine 1‐oxide]",IC50,"[1]; IC50 [95% CI], pre‐incubation 0 min",1.13 µM
same,IC50,"[1]; IC50 [95% CI], pre‐incubation 5 min",1.18 µM
same,IC50,"[1]; IC50 [95% CI], pre‐incubation 15 min",0.626 µM
same,IC50,"[1]; IC50 [95% CI], pre‐incubation 30 min",0.424 µM
same,IC50,"[1]; IC50 [95% CI], pre‐incubation 45 min",0.36 µM
same,IC50,"[1]; IC50 [95% CI], pre‐incubation 60 min",0.398 µM
same,IC50,"[1]; IC50 values over all pre‐incubation times, rat brain membranes",0.36 to 1.13 µM
same,IC50 fold higher than those for JNJ‐42165279,[1]; rat brain membranes,2–4 fold
same,brain 2‐AG level,"[2]; 1 hr, vehicle 45.1 ± 7.9",30.4 ± 11.7 µg/g
same,brain 2‐AG level,"[2]; 4 hr, vehicle 40.9 ± 3.4",44.5 ± 4.9 µg/g
same,brain 2‐AG level,"[2]; 8 hr, vehicle 39.0 ± 13.2",34.9 ± 7.7 µg/g
same,brain 2‐AG level,"[2]; 24 hr, vehicle 38.0 ± 5.7",31.4 ± 9.4 µg/g
same,ED50 [95% CI] Brain,[3]; 480 min,"13.5 μg·kg^−1 and 13.5 [10.2, 17.7] μg·kg^−1"
same,inhibition at 0.1 mg/kg,"[3]; po, read-out: maximal inhibition of brain FAAH",91.4%
same,Brain AUClast,[4]; 0.1 mg·kg^−1 p.o.,11.3 ng·h/g
same,Brain C max,[4]; 0.1 mg·kg^−1 p.o.,5.3 ng/g
same,maximum level in brain,"[4]; 0.1 mg·kg^−1 p.o., equivalent of 5.3 ng·g^−1",18 nM
same,maximum level in plasma,"[4]; 0.1 mg·kg^−1 p.o., equivalent of 33.0 ng·ml^−1",109 nM
same,Brain AUClast,[4]; 0.3 mg·kg^−1 p.o.,60.8 ng·h/g
same,Brain C max,[4]; 0.3 mg·kg^−1 p.o.,21.6 ng/g
same,Tmax,"[4]; brain (without cerebellum), 0.1 mg/kg",1 h
same,Tmax,[4]; [6],1 h
same,half-life,[4]; [6],1.75 h
same,AUC(0-t),"[4]; plasma, 0.1 mg/kg",110 ng·h/mL
same,Cmax,"[4]; plasma, 0.1 mg/kg",33 ng/mL
same,Tmax,"[4]; plasma, 0.1 mg/kg",1 h
same,half-life,"[4]; plasma, 0.1 mg/kg",2.2 h
same,AUC(0-t),"[4]; plasma, 0.3 mg/kg",338 ng·h/mL
same,Cmax,"[4]; plasma, 0.3 mg/kg",104 ng/mL
same,Tmax,"[4]; plasma, 0.3 mg/kg",1 h
same,half-life,"[4]; plasma, 0.3 mg/kg",1.9 h
same,maximum brain concentrations (suggested),[5],around 20 μM
O=C(Nc1cccnn1)N1CCC(=Cc2cccc(Oc3ccc(C(F)(F)F)cn3)c2)CC1 [PF‐04457845],IC50,"[1]; read-out: IC50 [95% CI], pre‐incubation 0 min",0.0039 µM
same,IC50,"[1]; read-out: IC50 [95% CI], pre‐incubation 5 min",0.0028 µM
same,IC50,"[1]; read-out: IC50 [95% CI], pre‐incubation 15 min",0.0015 µM
same,IC50,"[1]; read-out: IC50 [95% CI], pre‐incubation 30 min",0.0027 µM
same,IC50,"[1]; read-out: IC50 [95% CI], pre‐incubation 45 min",0.0027 µM
same,IC50,"[1]; read-out: IC50 [95% CI], pre‐incubation 60 min",0.002 µM
same,"brain FAAH activity, % of control levels","[3]; 0.1 mg·kg^−1 p.o., 48 hr",43.8%
same,"inhibition of cerebral FAAH, mean values","[3]; 0.1 mg·kg^−1 p.o., over 24 hr",above 88.7%
same,ED50 [95% CI] Brain,[3],"4.3 [1.8, 9.9] μg·kg^−1"
same,Plasma AUClast,[4]; 0.03 mg·kg^−1 p.o.,4.3 ng·h/mL
same,Plasma C max,[4]; 0.03 mg·kg^−1 p.o.,1.3 ng/mL
same,Plasma t max,[4]; 0.03 mg·kg^−1 p.o.,2 h
same,detection in the brain,[4]; 0.03 mg·kg^−1 p.o.,not detectable
same,Brain AUClast,[4]; 0.1 mg·kg^−1 p.o.,22.9 ng·h/g
same,Brain C max,[4]; 0.1 mg·kg^−1 p.o.,3.7 ng/g
same,Brain t max,[4]; 0.1 mg·kg^−1 p.o.,2 h
same,Plasma AUClast,[4]; 0.1 mg·kg^−1 p.o.,238.3 ng·h/mL
same,Plasma C max,[4]; 0.1 mg·kg^−1 p.o.,38.3 ng/mL
same,Plasma t max,[4]; 0.1 mg·kg^−1 p.o.,2 h
same,"brain levels, fold lower than in plasma",[4]; 0.1 mg·kg^−1 p.o.,approximately 10 fold
